# Active and inactive are the calls of the source. No cut-off for these calls is given here.
# What was measured:
# Jurkat [1] = assay: Antiproliferative activity against human Jurkat T cells assessed as DNA content after 72 hrs by Hoechst 33258 dye based fluorometric method; assay type: functional, cell-based
# How it was run: (§1)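 Jurkat T cells grown in X-VIVO 15 with 10% FBS and antibiotic-antimycotic at 37 °C, 5% CO2, passages 5–10, mycoplasma-free, STR-authenticated. IC50 came from nonlinear regression, mean ± SE of three experiments. Uridine, where added, was at 100 μM.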
# Jurkat [2] = assay: Cytotoxicity against human Jurkat T cells assessed as compound concentration required to induce up to 30% cell death after 72 hrs by CellTox green assay
# Jurkat [3] = assay: Antiproliferative activity against human Jurkat T cells assessed as DNA content up to 100 uM after 72 hrs in presence of exogenous uridine by Hoechst 33258 dye based fluorometric method; assay type: functional, cell-based; how it was run: as §1
# PBMC = assay: Immunosuppressive activity against human PBMC assessed as inhibition of PHA-stimulated cell proliferation preincubated for 2 hrs followed by PHA stimulation for 72 hrs by BrdU incorporation assay; assay type: functional, cell-based
# [4] = Solubility in pH 7.4 PBS buffer at 1 mg after 24 hrs by HPLC-UV method; assay type: physicochemical
# [5] = Stability in human Jurkat cells assessed as parent compound remaining at 100 uM after 72 hrs by HPLC-UV method; assay type: ADME, cell-based; conditions: read-out: Stability
# [6] = Solubility in pH 7.4 PBS buffer with 1% DMSO at 1 mg after 24 hrs by HPLC-UV method; assay type: physicochemical
# [7] = Solubility in human Jurkat cell growing medium with 1% DMSO at 1 mg after 24 hrs by HPLC-UV method; assay type: physicochemical
# [8] = Selectivity index, ratio of compound concentration required to induce up to 30% cell death in human Jurkat T cells to IC50 for antiproliferative activity against human Jurkat T cells; assay type: functional
# How it was run: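 Ratio of two Jurkat T-cell readouts, both after 72 h compound or DMSO exposure of 5×10^3 cells/well. The numerator is the concentration causing ≥30% cytotoxicity by CellTox green (0.001–100 μM). Cells were grown in X-VIVO 15 with 10% FBS; three independent experiments.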
# Jurkat [9] = assay: Antiproliferative activity against human Jurkat T cells assessed as DNA content up to 200 uM after 72 hrs in presence of exogenous uridine by Hoechst 33258 dye based fluorometric method; assay type: functional, cell-based
# How it was run: as §1, with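 “STR-authenticated. 5×10^3 cells were exposed to 0.001–200 μM compound or DMSO vehicle for 72 h, lysed in 0.02% SDS/SSC, and stained with Hoechst 33258 (ex 355/em 460 nm).” for “STR-authenticated.”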
smiles,measurement,setting,value
O=C(Nc1c(F)c(F)c(-c2ccccc2)c(F)c1F)c1no[nH]c1=O,IC50,Jurkat [1],59.7 µM
same,Activity,Jurkat [2],> 100 µM
Cc1c(C(=O)Nc2c(F)c(F)c(-c3ccccc3)c(F)c2F)c(O)nn1C,IC50,Jurkat [1],2.22 µM
same,Activity,Jurkat [3],inactive
same,IC50,PBMC,10.7 µM
same,solubility at 24 h,[4],< 0.1 µM
same,"remaining at 72 h, 100 µM",[5],94%
same,solubility at 24 h,[6],7 µM
same,solubility at 24 h,[7],> 100 µM
same,Selectivity Index,[8],70
same,Activity,Jurkat [2],82 µM
Cn1nnc(O)c1C(=O)Nc1c(F)c(F)c(-c2ccccc2)c(F)c1F,IC50,Jurkat [1],5.82 µM
same,solubility at 24 h,[4],48 µM
same,"remaining at 72 h, 100 µM",[5],99%
same,Activity,Jurkat [2],8.3 µM
O=C(Nc1c(F)c(F)c(-c2cccc(OC(F)(F)F)c2)c(F)c1F)c1no[nH]c1=O,IC50,Jurkat [1],68.3 µM
same,Activity,Jurkat [2],> 100 µM
O=C(Nc1c(F)c(F)c(-c2cccc(OC(F)(F)F)c2)c(F)c1F)c1nsnc1O,IC50,Jurkat [1],2.5 µM
same,Activity,Jurkat [2],5.2 µM
O=C(Nc1c(F)c(F)c(-c2ccccc2)c(F)c1F)c1nn(CC2CC2)nc1O,IC50,Jurkat [1],7.13 µM
same,Activity,Jurkat [2],11 µM
O=C(Nc1c(F)c(F)c(-c2ccccc2)c(F)c1F)c1c(O)nnn1CC1CC1,IC50,Jurkat [1],3.22 µM
same,Activity,Jurkat [2],6 µM
Cn1nc(O)c(C(=O)Nc2ccc(-c3ccccc3)cc2F)n1,IC50,Jurkat [1],35.7 µM
same,Activity,Jurkat [2],56.8 µM
Cc1c(-c2ccc(-c3ccccc3F)cc2)nc2ccc(F)cc2c1C(=O)O [BREQUINAR],IC50,Jurkat [1],0.93 µM
same,Activity,Jurkat [3],inactive
same,IC50,PBMC,4.3 µM
same,solubility at 24 h,[4],359 µM
same,"remaining at 72 h, 100 µM",[5],98%
same,Activity,Jurkat [2],45 µM
Cn1nc(O)c(C(=O)Nc2c(F)cc(-c3ccccc3)cc2F)n1,IC50,Jurkat [1],13.3 µM
same,Activity,Jurkat [2],49.3 µM
C/C(O)=C(\C#N)C(=O)Nc1ccc(C(F)(F)F)cc1 [TERIFLUNOMIDE],Activity,Jurkat [9],inactive
same,IC50,PBMC,54.3 µM
same,"remaining at 72 h, 100 µM",[5],101%
same,Activity,Jurkat [2],53 µM
O=C(Nc1c(F)c(F)c(-c2ccccc2)c(F)c1F)c1nsnc1O,IC50,Jurkat [1],1.04 µM
same,Activity,Jurkat [3],inactive
same,IC50,PBMC,6.2 µM
same,solubility at 24 h,[4],1690 µM
same,"remaining at 72 h, 100 µM",[5],80%
same,Selectivity Index,[8],70
same,Activity,Jurkat [2],78 µM

# Reference: ChEMBL document CHEMBL4004863, “Design, synthesis, biological evaluation and X-ray structural studies of potent human dihydroorotate dehydrogenase inhibitors based on hydroxylated azole scaffolds” (Eur J Med Chem, 2017)
